Measured values pooled from the literature.
Target: Serine/threonine-protein kinase 38-like (STK38L, Homo sapiens, UniProt Q9Y2H1)

| Structure (SMILES) | read-out | action | technique | cells | concentration | quantity | value |
| --- | --- | --- | --- | --- | --- | --- | --- |
| Cn1c2c(c3ccc(Cl)c(Cl)c31)C(C#N)C1(CCNCC1)NC2=O (racemic) | thermal stability | – | DSF | – | 10 µM | ΔTm | -0.2 °C |
| CN(C(=O)c1ccccc1)c1cc(N(C)c2ccc3c(c2)CCc2ccc(C(=O)NCCN4CCOCC4)cc2C3=O)ccc1F | cell-free assay | – | competition with immobilised ligand | – | 1 µM | remaining binding | 47% |
| CC(C)(O)[C@H]1CC[C@H](Nc2ccc3ncc(-c4cccc(C(F)(F)F)c4)n3n2)CC1 | enzyme activity | inhibitor | – | – | 1 µM | remaining activity | 91.9% |
| O=C(O)[C@@H]1[C@@H](Cn2nnc3ccccc3c2=O)CC[C@H]1C(=O)c1ccc(OCCC2CCOCC2)cc1 | binding | – | competition with immobilised ligand | – | 1 µM | remaining binding | 100% |
| CCC1(CC)NC(=O)c2c(c3ccc(Cl)c(Cl)c3n2C)C1C#N (centres unmarked) | thermal stability | – | DSF | – | 10 µM | ΔTm | 0 °C |
| O=C(Nc1cnn(-c2csc(C(=O)NC3COC3)c2)c1)Nc1ccccc1Cl | enzyme activity | inhibitor | – | – | 5 µM | remaining activity | 103% |
| Cn1c2c(c3ccc(Cl)c(Cl)c31)C(C#N)C(C)(C)NC2=O (centres unmarked) | thermal stability | – | DSF | – | 10 µM | ΔTm | -0.1 °C |
| NS(=O)(=O)c1cc(NC(=O)Cc2ccccc2)ccc1Oc1cccc(Cl)c1 | cell-free assay | – | competition with immobilised ligand | – | 1 µM | remaining binding | 100% |
| Cn1c2c(Cl)c(Cl)ccc2c2cc(N)[nH]c(=O)c21 | thermal stability | – | DSF | – | 10 µM | ΔTm | 0.3 °C |
| CCN1CCN(Cc2ccc(NC(=O)c3ccc(C)c(Oc4ccnc5[nH]ccc45)c3)cc2C(F)(F)F)CC1 | target engagement in cells | inhibitor | chemoproteomics | Huh-7 | 1 µM | inhibition | -11.8% |
| Cn1c2c(Cl)c(Cl)ccc2c2cn[nH]c(=O)c21 | thermal stability | – | DSF | – | 10 µM | ΔTm | 0.1 °C |
| Cc1sc(C(=O)NC2COC2)cc1-n1cc(NC(=O)Nc2c(F)cccc2Cl)cn1 | enzyme activity | inhibitor | – | – | 10 µM | remaining activity | 95.1% |
| COc1cc(-c2cc(-c3ccc(N4CCNCC4)cc3)cnc2C)cc(OC)c1OC | enzyme activity | inhibitor | – | – | 0.1 µM | inhibition | 0% |
| N#CC1c2c([nH]c3c(Cl)c(Cl)ccc23)C(=O)NC12CCCCC2 (racemic) | thermal stability | – | DSF | – | 10 µM | ΔTm | 0.2 °C |
| CN(C)C(=O)Cn1cc(-c2nc([C@@](C)(c3ccc(-c4cnc(N)nc4)cc3)C3CC3)no2)cn1 | binding | – | competition with immobilised ligand | – | 1 µM | remaining binding | 91% |
| CN(C)c1ncc(F)c(-c2cnn3ncccc23)n1 | binding | – | – | – | 1 µM | remaining binding | 100% |
| Cc1nc(N2CC[C@@H](O)C2)ncc1-c1cc(C(F)(F)F)cc2[nH]ncc12 | binding | – | competition with immobilised ligand | – | 1 µM | remaining binding | 87% |
| COc1cc(Cl)c(C(=O)N[C@@H](CN[C@H]2CC[C@@H](N)CC2)Cc2ccc(C#N)cc2)cc1-c1ccc(CN[C@H](C)c2ccc(C)cc2)o1 | enzyme activity | inhibitor | – | – | 1 µM | remaining activity | 91% |
| CS(=O)(=O)c1cc(C2(NC(=O)c3cncc4c3cnn4-c3ccc(F)cc3)CC2)ccn1 | cell-free assay | – | competition with immobilised ligand | – | 1 µM | remaining binding | 34% |
| CNc1cc(Oc2cc(C(=O)Nc3cc(N4CCN(C)CC4)cc(C(F)(F)F)c3)ccc2C)ncn1 | target engagement in cells | inhibitor | chemoproteomics | Huh-7 | 1 µM | inhibition | -35.6% |
